Test results reported in ChEMBL document CHEMBL1140297, “Discovery of novel and potent small-molecule inhibitors of NO and cytokine production as antisepsis agents: synthesis and biological activity of alkyl 6-(N-substituted sulfamoyl)cyclohex-1-ene-1-carboxylate” (J Med Chem, 2005).
Activity calls are given as the source filed them. The rule behind the calls is not given here.

Legend:
[1] = system: RAW264.7; assay: Inhibition of LPS-induced nitric oxide production in mouse RAW264.7 cells; assay type: functional, cell-based
In short: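 RAW264.7 macrophages were plated at 1 × 10⁵ cells/well and cultured overnight. Cells were exposed to 10 ng/mL LPS with graded compound concentrations for 20 h at 37 °C, 5% CO₂, in phenol red-free RPMI1640 containing 1% heat-inactivated FBS. Supernatant nitrite was read fluorometrically with DAN followed by NaOH (ex 355/em 460 nm). IC50 is the concentration halving NO versus control; mean ± SD of two or three experiments.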

[2] = system: Mus musculus; assay: Suppression of serum IL1-beta level in LPS-challenged BALB/c mouse endotoxin shock model at 0.1 to 3 mg/kg, iv; assay type: functional, organism-based
In short: (§1)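 Female BALB/c mice (6-week-old) received compound iv at 0.1–3 mg/kg in 10% glucuronylglucosyl-β-cyclodextrin, 1 h before LPS 7 mg/kg ip. Serum was collected at 1 h for TNF-α, 2 h for IL-6 and 6 h for IL-1β, then assayed by ELISA. n = 8 mice; means ± SE; one-tailed Williams or Shirley-Williams test versus vehicle.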

[3] = system: Mus musculus; assay: Suppression of serum nitric oxide level in LPS-challenged BALB/c mouse endotoxin shock model at 0.1 to 3 mg/kg, iv; assay type: functional, organism-based
In short: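 Female BALB/c mice were dosed iv at 0.1–3 mg/kg (10% glucuronylglucosyl-β-cyclodextrin vehicle) 1 h before LPS 7 mg/kg ip. Serum was taken at 6 h. Nitrate was reduced to nitrite with Aspergillus nitrate reductase and β-NADPH for 20 min, then read with DAN/HCl and NaOH fluorescence (ex 355/em 460 nm) against a sodium nitrite standard curve. n = 8 mice; means ± SE.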

[4] = system: Mus musculus; assay: Suppression of serum IL6 level in LPS-challenged BALB/c mouse endotoxin shock model at 0.1 to 3 mg/kg, iv; assay type: functional, organism-based; in short: as §1
[5] = system: RAW264.7; assay: Inhibition of LPS-induced TNFalpha production in mouse RAW264.7 cells by ELISA; assay type: functional, cell-based
In short: (§2)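 RAW264.7 cells (grown in RPMI1640 with 10% heat-inactivated FBS) were seeded at 1 × 10⁵ cells/well and left overnight. They were then stimulated with 10 ng/mL LPS (E. coli O111:B4) plus a range of compound concentrations for 20 h at 37 °C in phenol red-free RPMI1640 with 1% FBS. TNF-α and IL-6 in the supernatant were measured by ELISA.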

[6] = system: Mus musculus; assay: Survival of LPS-challenged BALB/c mouse endotoxin shock model at 3 mg/kg, iv; assay type: functional, organism-based; set-up: dose 3 mg/kg
In short: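 Female BALB/c mice (6-week-old, acclimated at least 1 week) were given compound iv in 10% glucuronylglucosyl-β-cyclodextrin 1 h before a lethal LPS challenge (7 mg/kg ip). Survival was recorded for 7 days, with 10 mice per group. Survival was analysed by Tarone's test with a closed step-down method versus vehicle.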

[7] = system: Mus musculus; assay: Survival of LPS-challenged intravenously dosed BALB/c mouse endotoxin shock model; assay type: functional; conditions: iv
In short: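 Female BALB/c mice (6-week-old, 15-21 g), acclimated at least one week. Compound dissolved in 10% (w/v) glucuronylglucosyl-β-cyclodextrin sodium salt, given iv at 0.3-3 mg/kg 1 h before lethal LPS (E. coli O111:B4, 7 mg/kg ip, in saline). Survival recorded for 7 days; 10 mice per group; Tarone's test with simple closed step-down method vs vehicle; ED50 as minimum effective dose.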

[8] = system: Mus musculus; assay: Suppression of serum TNF-alpha level in LPS-challenged BALB/c mouse endotoxin shock model at 0.1 to 3 mg/kg, iv; assay type: functional, organism-based; in short: as §1
[9] = system: RAW264.7; assay: Inhibition of LPS-induced IL6 production in mouse RAW264.7 cells by ELISA; assay type: functional, cell-based; in short: as §2

| Compound | IC50 [1] | other results |
| --- | --- | --- |
| CCOC(=O)C1=CCCCC1S(=O)(=O)Nc1cccc(F)c1F (stereo unspecified) | 140 nM |  |
| CCOC(=O)C1=CCCCC1S(=O)(=O)Nc1cccc(Cl)c1 (stereo unspecified) | 66 nM |  |
| CCOC(=O)C1=CCCCC1S(=O)(=O)N(C)c1ccc(Cl)cc1F (stereo unspecified) | 230 nM |  |
| CCOC(=O)C1=CCCCC1S(=O)(=O)Nc1ccc(Cl)cc1Cl (stereo unspecified) | 20 nM |  |
| CCOC(=O)C1=CCCCC1S(=O)(=O)Nc1ccc(Cl)cc1 (stereo unspecified) | 400 nM |  |
| CCOC(=O)C1=CCCCC1S(=O)(=O)Nc1ccc(F)cc1 (stereo unspecified) | 110 nM |  |
| CCOC(=O)C1=CCCCC1S(=O)(=O)Nc1ccccc1Cl (stereo unspecified) | 12 nM |  |
| CCCOC(=O)C1=CCCCC1S(=O)(=O)Nc1ccc(F)cc1F (stereo unspecified) | 29 nM |  |
| O=C1C2=C(CCCC2)S(=O)(=O)N1c1ccc(F)cc1 | 4100 nM |  |
| CCCCOC(=O)C1=CCCCC1S(=O)(=O)Nc1ccc(F)cc1F (stereo unspecified) | 140 nM |  |
| CCOC(=O)C1=CCCC[C@H]1S(=O)(=O)Nc1ccc(F)cc1Cl [RESATORVID] | 1.8 nM | Activity [2]: Active; Activity [3]: Active; Activity [4]: Active; IC50 [5]: 1.9 nM; Activity [6]: Active; ED50 [7]: 0.3 mg/kg; Activity [8]: Active; IC50 [9]: 1.3 nM |
| O=C(OCCO)C1=CCCCC1S(=O)(=O)Nc1ccc(F)cc1F (stereo unspecified) | 330 nM |  |
| CCOC(=O)C1=CCCCC1S(=O)(=O)Nc1ccc(C)cc1Cl (stereo unspecified) | 41 nM |  |
| CCOC(=O)C1=CCCCC1S(=O)(=O)Nc1ccc(Cl)cc1F (stereo unspecified) | 160 nM | IC50 [5]: 230 nM; IC50 [9]: 170 nM |
| CCOC(=O)C1=C(S(=O)(=O)Nc2ccc(Cl)cc2F)CCCC1 | 1700 nM |  |
| CCOC(=O)C1=CCCCC1S(=O)(=O)Nc1cc(F)c(F)cc1F (stereo unspecified) | 30 nM |  |
| CCOC(=O)C1=CCCCC1S(=O)(=O)Nc1ccc(F)cc1Cl (stereo unspecified) | 3.2 nM | IC50 [5]: 3.4 nM; IC50 [9]: 2.5 nM |
| CCOC(=O)C1=CCCC[C@@H]1S(=O)(=O)Nc1ccc(F)cc1Cl | 640 nM | IC50 [5]: 740 nM; IC50 [9]: 480 nM |
| CC(C)OC(=O)C1=CCCCC1S(=O)(=O)Nc1ccc(F)cc1F (stereo unspecified) | 110 nM |  |
| CCOC(=O)C1=CCCCC1S(=O)(=O)Nc1nccs1 (stereo unspecified) | > 10000 nM |  |
| C/C=C(\C(=O)OCC)C(CCC)S(=O)(=O)Nc1ccc(F)cc1Cl (stereo unspecified) | 2600 nM |  |
| COC(=O)C1=CCCCC1S(=O)(=O)Nc1ccc(F)cc1F (stereo unspecified) | 57 nM |  |
| CCOC(=O)C1=CCCCC1S(=O)(=O)Nc1c(F)cccc1F (stereo unspecified) | 160 nM |  |

Continued, in another order:

| IC50 [1] | Compound | other results |
| --- | --- | --- |
| 150 nM | CCOC(=O)C1=CCCCC1S(=O)(=O)Nc1cccc(F)c1 (stereo unspecified) |  |
| > 10000 nM | CCOC(=O)C1=CCCCC1S(=O)(=O)Nc1nncs1 (stereo unspecified) |  |
| 49 nM | CC(C)COC(=O)C1=CCCCC1S(=O)(=O)Nc1ccc(F)cc1F (stereo unspecified) |  |
| 16 nM | CCOC(=O)C1=CCCCC1S(=O)(=O)Nc1ccc(F)cc1F (stereo unspecified) |  |
| 1100 nM | CCOC(=O)C1=CCCCC1S(=O)(=O)Nc1ccccc1C(=O)OC (stereo unspecified) |  |
| 75 nM | CCOC(=O)C1=CCCCC1S(=O)(=O)Nc1ccccc1F (stereo unspecified) |  |
| 260 nM | CCOC(=O)C1=CCCCC1S(=O)(=O)Nc1ccccc1 (stereo unspecified) |  |
| 1400 nM | CCOC(=O)C1=C(S(=O)(=O)Nc2ccc(F)cc2)CCCC1 |  |
| 130 nM | CCOC(=O)C1=CCCCC1S(=O)(=O)Nc1ccccc1CC (stereo unspecified) |  |
| 240 nM | CCOC(=O)C1=CCCCCC1S(=O)(=O)Nc1ccc(F)cc1Cl (stereo unspecified) |  |
| 1600 nM | CCOC(=O)C1=CCCCC1S(=O)(=O)Nc1ccc(C#N)cc1Cl (stereo unspecified) |  |
| 110 nM | CCOC(=O)C1=CCCC1S(=O)(=O)Nc1ccc(F)cc1Cl (stereo unspecified) |  |
| > 8200 nM | CCOC(=O)C1=C(S(=O)(=O)Nc2ccccc2)CCCC1 |  |
| > 10000 nM | CCOC(=O)c1ccccc1S(=O)(=O)Nc1ccc(F)cc1Cl |  |
